Only some compounds are listed: those with a hit (about 1.7% of all), similar ones and a draw of the others.
SUMO1-SIM PPI: SUMO1-SIM interaction modulation; inhibition, % at 20 µM; SUMO1 binding to a labelled peptide, TR-FRET, 1 h; P63165; 360,000 tested, 0.33% active; in the data active = inhibition above about 37%
Target sequence (P63165 whole entry, looked up): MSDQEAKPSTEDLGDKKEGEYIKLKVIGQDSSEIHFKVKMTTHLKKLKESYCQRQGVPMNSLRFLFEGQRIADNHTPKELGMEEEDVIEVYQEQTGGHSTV
LMPTP inh: blocks human LMPTP phosphatase. P24666. recombinant LMPTP-A, OMFP fluorogenic substrate, fluorescence intensity. inhibition, % at 20 µM. 360,000 tested, 0.22% active;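 active = compounds that cut the enzyme signal by at least half of the control window in the single-dose screen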;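 also: plate controls were DMSO wells with enzyme plus substrate for no effect and substrate without enzyme for full effect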
Target sequence (P24666 whole entry, looked up): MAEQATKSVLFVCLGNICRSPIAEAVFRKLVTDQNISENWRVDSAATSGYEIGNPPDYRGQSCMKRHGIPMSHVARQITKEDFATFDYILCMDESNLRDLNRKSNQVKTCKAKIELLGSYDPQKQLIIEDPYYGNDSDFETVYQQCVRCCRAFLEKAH
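Assay system: LMPTP-A, protein tyrosine phosphatase of low molecular weight / Medium: pH 6.0 Bis-Tris buffer with DTT and Triton X-100 / Schedule: 50 min enzyme reaction at room temperature, protected from light / Measured by: endpoint fluorescence intensity from OMFP dephosphorylation / Read-out basis: % inhibition relative to no-enzyme and uninhibited control wells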
Scp-1 inhibitor: Scp-1 (human) phosphatase inhibition; Recombinant Scp1, phosphopeptide, malachite green phosphate absorbance; 340,000 tested, 0.88% active; inhibition, % at 20 µM;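 active = inhibition above about 50% at 20 µM, limit read from the data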;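 also: plate controls were DMSO wells with enzyme for no effect and wells lacking enzyme for full effect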
Target sequence (Q9GZU7 76-261 limits assumed): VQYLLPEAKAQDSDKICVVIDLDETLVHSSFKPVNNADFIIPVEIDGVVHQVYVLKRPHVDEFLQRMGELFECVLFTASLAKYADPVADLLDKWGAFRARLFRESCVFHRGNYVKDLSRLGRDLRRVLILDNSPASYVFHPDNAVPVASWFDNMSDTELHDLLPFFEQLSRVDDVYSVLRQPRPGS
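System: truncated SCP-1 phosphatase (76-261aa); medium: Tris acetate buffer pH 5.5 with MgCl2 and Tween-20; incubation: 45 min room-temperature reaction, 5 min colour, 30 min stabiliser; compound: single 20 µM dose, 1% DMSO; reagent: Phosphorylated 17-residue peptide substrate; read-out: % inhibition at 20 µM; technique: colorimetric free-phosphate detection, absorbance 630 nm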
STEP inh: STEP (human) phosphatase inhibition; recombinant STEP, OMFP fluorogenic substrate, fluorescence; inhibition, % at 20 µM; 360,000 tested, 0.25% active; P54829;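 active = inhibition at 20 µM, scaled per plate between control wells, above about 37%, limit read from the data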;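 also: 0% = DMSO with enzyme and substrate and 100% = substrate only without enzyme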
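Also added – OMFP at 25 µM · Test system – STEP tyrosine phosphatase · Technique – FITC-channel fluorescence of OMFP product · Schedule – 20 min at room temperature, dark · Evaluation – control-normalized % inhibition with plate pattern correction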
DNMT1 block: inhibitors of human DNMT1; 360,000 tested, 0.83% active; DNMT1 molecular beacon, Hinp1I cleavage, fluorescence; P26358; AID 588458; inhibition (reported as % activation of signal), % at 10 µM; in the data active = inhibition above about 50%
Scp1 confirm: confirmation of human Scp-1 phosphatase inhibitors; inhibition, % at 20 µM; shares compounds with Scp-1 inhibitor; 2,500 tested, 61% active; recombinant SCP-1 catalytic domain, phosphate release, malachite green absorbance;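 also: plate controls were DMSO with enzyme for no effect and buffer wells lacking enzyme for full effect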
Scp-1 MG ctr: interferes with malachite green readout, flagging false Scp-1 hits. shares compounds with Scp-1 inhibitor. Colorimetric interference counterscreen, malachite green absorbance 630 nm. apparent inhibition (interference), % at 20 µM. 2,500 tested, under 10 active;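 also: compounds added after enzyme reaction finished so only phosphate colour detection is probed; plate controls were DMSO wells with completed Scp-1 reaction for no effect and substrate wells lacking enzyme for full effect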
Scp1 DSF: Scp-1 (human) binding by thermal shift | shares compounds with Scp-1 inhibitor | Recombinant SCP1, Sypro Orange thermal shift Tm | thermal shift relative to vanadate control, % at 40 µM | 1,500 tested, 25% active;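 active = substances whose mean melting-temperature shift, as a percentage of the reference inhibitor's shift, reaches about 5.3%, limit read from the data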;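 also: 0% = Tm of DMSO wells and 100% = Tm with sodium orthovanadate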
Beacon interf DR: counter-screen for DNMT1 inhibitors: spectral interference, dose response; AID 602382; IC50, µM; molecular beacon fluorescence; 200 tested, under 10 active; shares compounds with DNMT1 block; call rule not given here
DNMT1 confirm: DNMT1 inhibition confirmation, single concentration | inhibition, % at 10 µM | DNMT1 molecular beacon HinP1I cleavage, fluorescence | 2,300 tested, 8% active | shares compounds with DNMT1 block;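 active = average inhibition of at least 30% in the single-concentration confirmation test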
DNMT1 interf: shows spectral interference in the DNMT1 beacon assay | shares compounds with DNMT1 block | 2,300 tested, 1% active | DNMT1 molecular beacon spectral interference counterscreen, fluorescence 485/520 | activation (fluorescence interference), % at 10 µM;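 active = activation of at least 30% at 10 µM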;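 also: DNMT1 catalytic domain with a HinP1I cleavage step and a FAM/dabcyl DNA beacon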
* = called active by the depositor.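 The calls were made as follows, unless noted: active = inhibition of at least 30% at 20 µM; inactive = the rest.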

How did COC(=O)c1ccccc1NC(=O)c1noc2c1CCC2 do in these assays?
SUMO1-SIM PPI: 2; LMPTP inh: 8; Scp-1 inhibitor: 70*; STEP inh: 13; DNMT1 block: 99*; Scp1 confirm: 65*; Scp-1 MG ctr: -15; Scp1 DSF: 4; DNMT1 confirm: 3; DNMT1 interf: 4

What do the screens show for `O=C(NCc1ccccn1)[C@@H]1CCCN1C(=O)[C@@H]1CCCN1C(=O)c1c(F)cccc1F`?
SUMO1-SIM PPI: -2; LMPTP inh: -2

How did COc1cc(NC(=O)c2ccccc2)c(OC)cc1NC(=O)Cc1cccs1 do in these assays?
SUMO1-SIM PPI: 6; LMPTP inh: 24; Scp-1 inhibitor: 71*; STEP inh: 2; DNMT1 block: 73*; Scp1 confirm: 66*; Scp-1 MG ctr: -16; Scp1 DSF: 8.0*; DNMT1 confirm: 4; DNMT1 interf: -7

What do the screens show for `O=C(Nc1nnc(C2CCCCC2)s1)C1CC(=O)N(c2ccccc2)C1` (centres undefined)?
SUMO1-SIM PPI: 1; LMPTP inh: 0; Scp-1 inhibitor: -2; STEP inh: 2; DNMT1 block: 0

Results for COc1cccc(C(C)(O)c2nc(-c3cccc(NC(C)=O)c3)cs2)c1 (centres undefined) ?
SUMO1-SIM PPI: 0; LMPTP inh: 0; STEP inh: 0; DNMT1 block: 1

How did O=C(COC(=O)C1CC2C=CC1C2)NCc1ccco1 (centres undefined) do in these assays?
SUMO1-SIM PPI: 2; LMPTP inh: 4; Scp-1 inhibitor: 71*; STEP inh: 4; DNMT1 block: 89*; Scp1 confirm: 70*; Scp-1 MG ctr: -5; Scp1 DSF: -3; DNMT1 confirm: 14; DNMT1 interf: 8

What do the screens show for `CC(CNc1ccccc1O)C(=O)O` (centres undefined)?
SUMO1-SIM PPI: -3; LMPTP inh: -1; Scp-1 inhibitor: 73*; STEP inh: -1; DNMT1 block: 64*; Scp1 confirm: 43*; Scp-1 MG ctr: -17; Scp1 DSF: -3; DNMT1 confirm: 2; DNMT1 interf: 0

Results for CSc1ccccc1NC(=O)c1noc2c1CCC2 ?
SUMO1-SIM PPI: 6; LMPTP inh: 9; Scp-1 inhibitor: 63*; STEP inh: 5; DNMT1 block: 81*; Scp1 confirm: 67*; Scp-1 MG ctr: -13; Scp1 DSF: 3; DNMT1 confirm: 6; DNMT1 interf: 1

How did COc1ccccc1C(=O)Nc1c2c(nn1-c1ccc(Cl)cc1)CS(=O)(=O)C2 do in these assays?
SUMO1-SIM PPI: -3; LMPTP inh: 7; Scp-1 inhibitor: 50*; STEP inh: 3; DNMT1 block: 8; Scp1 confirm: 18; Scp-1 MG ctr: -17

What do the screens show for `COC(=O)Cc1c(C)c2ccc(OCC(=O)N(C)C3CCS(=O)(=O)C3)cc2oc1=O` (centres undefined)?
SUMO1-SIM PPI: 8; LMPTP inh: -1; Scp-1 inhibitor: 9; STEP inh: -3; DNMT1 block: 3

How did Cc1cc(C)c(NC(=O)CS(=O)CC(=O)Nc2ccc(N3CCOCC3)cc2)c(C)c1 (centres undefined) do in these assays?
SUMO1-SIM PPI: -1; LMPTP inh: -1; Scp-1 inhibitor: -3; STEP inh: 1; DNMT1 block: 1
